The source of these data is the RNAGym collection of RNA variant scans (doi:10.1126/science.aae0568).

This sample holds only a part of the variants without activity.

B1: tRNA (parent)
chain: GUUCCGUUGGCGUAAUGGUAACGCGUCUCCCUCCUAAGGAGAAGACUGCGGGUUCGAGUCCCGUACGGAACG

The variants in this series derive from B1. Briefly: yeast fitness relative to wild type (ratio to wild type); higher = fitter; tRNA-Arg(CCU), competitive growth, 37 C, YPD. The method, boiled down:
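Variants of the tRNA-Arg(CCU) gene, chemically synthesised with a 3% per-site mutation rate at 69 sites, were placed at the native genomic locus in Saccharomyces cerevisiae. The pooled strains were competed in YPD at 37°C for 24 hours in six parallel replicates. Gene amplicons from the start population and from each end population were read by 100-nucleotide paired-end sequencing. Darwinian fitness relative to wild type came from changes in genotype frequencies; genotypes needed ≥ 100 starting reads, and estimates < 0.5 were set to 0.5.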
As to U8G G58U A65G G67A, the yeast fitness was 0.547.

Consider G9A A45U U64C, for which the yeast fitness amounted to 0.57. Consider U8C G67A, for which the yeast fitness was 0.85. The result for U8C G67C reads 0.953; that for U8G A21G C27A U35A C62A A65C, 0.568.

As to U8C G12A U19C C34G C66U A69U, the yeast fitness was no more than 0.5. The result for U8G C29G reads 0.55; that for G9A C11G C24G U32A G50A C61U G63C, no more than 0.5; that for U8G C22U U28C C62A, no more than 0.5. The result for U8G A21G C29U U32C reads no more than 0.5; that for G9A A36C A40C A45C, no more than 0.5. As for U8C G50A A69U, the yeast fitness is 0.804. As to U8C U28A A37G G41C, the yeast fitness is no more than 0.5. As for G9A A21U G44A C55G, the yeast fitness was 0.584. The result for U8G G10C U13G C29A C34G A43C C60G reads no more than 0.5; that for U8G C34U C66G, no more than 0.5; that for G9A A14G G23A G41C G51C, no more than 0.5. The result for U8G G12A G50C G52C C55U C62U A70C reads no more than 0.5. U8C U54G U64A: the yeast fitness is 0.543. The result for U8G G17A A70C reads no more than 0.5.

On to U8C G10A U35A, for which the yeast fitness is no more than 0.5. As to G9A A21U A36G A40C, the yeast fitness was no more than 0.5. The result for G9A C22A A57G reads 0.628; that for G9A A43U G56C, 0.536; that for U8C G12A C29G U47C, no more than 0.5. Regarding G9A A40C C49U, the yeast fitness was determined as 0.713. The result for U8C U32C G44A G56A reads no more than 0.5.

In the case of U8C U16C C24U U28C U47A C55U, the yeast fitness is no more than 0.5. The result for G9A C22G U35C A37U reads 0.535; that for U8C C61G, 0.678; that for U8G G9C U54G, no more than 0.5. The result for U8G A15C reads 0.598; that for U8C U13C U47C A65G, no more than 0.5. The result for U8G reads 0.711; that for U8C G9A A20C G68C, 0.527; that for U8C G17A A70U, no more than 0.5. Turning to U8G G48A, the yeast fitness stood at 0.531.

Consider G9A A21G U32G G39C G52C, for which the yeast fitness was no more than 0.5. Take G9A A37C A65C: the yeast fitness stood at 0.56. On to G9A C22A U53A A57G, for which the yeast fitness came out at 0.554. Take U8G C24G G41A: the yeast fitness was found to be 0.553. The result for U8G C11G U32A reads 0.642.

Consider U8G G17A G48C, for which the yeast fitness is no more than 0.5. Turning to U8G A21C G56C, the yeast fitness was determined as 0.766. The result for U8C G38C U64A C66U reads no more than 0.5.

Turning to G9A C24G C29G G39C C55A, the yeast fitness is no more than 0.5.

As to U8G G9C G68A, the yeast fitness was no more than 0.5.

With U8C G23A C30U C55A, the yeast fitness is no more than 0.5.

On to U8G U26A A43C, for which the yeast fitness came out at 0.55.

With U8G C27A C61A, the yeast fitness is no more than 0.5. The result for G9A A21G C61U A65U reads no more than 0.5; that for G9A C24G C27U G44C C61G, no more than 0.5; that for G9A A14C C22G A45C G51C U64C, no more than 0.5. The result for U8C U19G C22U C31U A40U G67A reads 0.53; that for U8C G12A G63A, no more than 0.5; that for G9A A14C G38C G68A, no more than 0.5. For U8G U26A C31U, the yeast fitness was determined as 0.52. The result for U8C G18C A21C C61U C66U reads no more than 0.5; that for G9A C11U G48A, 0.715.

As to G9A A70G, the yeast fitness was found to be 1.06. The result for G9A C22A C61U reads 0.622; that for U8G A37C G52C G58C, no more than 0.5; that for U8C U13A A65G, 0.716. The result for U8C U47C A69C reads 0.714; that for U8C G23A C34A A42U C46A A57C, no more than 0.5; that for G9A A21C G25C U64A G67A, no more than 0.5. In the case of U8G A14U A15U A20C C60U A69C, the yeast fitness is no more than 0.5.

For U8G C24G U59A C60A, the yeast fitness was no more than 0.5.

For U8C G48A, the yeast fitness was 0.899.

For U8G A45C, the yeast fitness was found to be 0.537. The result for U8G A45G reads 0.632; that for G9A A21C C27A A37G A45C, no more than 0.5.

As for G9A A40C A69U, the yeast fitness came out at 0.722. The result for U8C G25C C33A reads no more than 0.5; that for U8C G12A, 0.714. In the case of U8G G17A C24G G58C, the yeast fitness was no more than 0.5. Regarding U8G G17A G56C, the yeast fitness is no more than 0.5. Consider U8C G9C C49U, for which the yeast fitness is no more than 0.5. The result for U8C G9A A42G reads 0.514; that for U8G G10C U19A C22U C55G, no more than 0.5. The result for U8G C60G C61A reads 0.597; that for G9A C11A G38C A40C, no more than 0.5.

For U8C C66G, the yeast fitness amounted to 0.75. The result for U8C C66A reads 0.687; that for U8C C66U, 0.892. The result for G9A C11A C24U C34A A37U C62A C66A reads no more than 0.5. Regarding U8G G17A A20C C22G C29G C34G G68A, the yeast fitness is 0.606.

As to U8C G10C C46U C66U, the yeast fitness is no more than 0.5. Turning to G9A C11U A36C G68C, the yeast fitness is no more than 0.5. Regarding G9A C24A G38A, the yeast fitness was no more than 0.5. The result for U8C U28A reads 0.901; that for G9A C24A C49A A57C, no more than 0.5. The result for U8G U26A G52A reads 0.59.

Regarding G9A A45C C49U, the yeast fitness stood at 0.643. The result for G9A A45C reads 0.971. For U8G A20G G58U A65G G67A, the yeast fitness is no more than 0.5.

For the variant G9A A40U C62G, the yeast fitness came to 0.593. The result for G9A A45U G48A G56A reads 0.701; that for U8G U26A A43C C49U C55G C60A, no more than 0.5; that for G9A A42C G58A, 0.917. For U8C G10C A15C A43C, the yeast fitness is no more than 0.5. In the case of G9A C11G C24G A42U, the yeast fitness is no more than 0.5. Regarding U8G A15U A20C A69C, the yeast fitness was no more than 0.5. The result for U8C G25C G38A G58A C60U C62U reads no more than 0.5; that for U8G U35A, no more than 0.5. The result for U8C G38C C49U C62U A69U reads 0.568. In the case of U8G G25C G52C, the yeast fitness was no more than 0.5.

U8C G12A A45U G48A: the yeast fitness was no more than 0.5.

Take G9A A43G U59A A69G: the yeast fitness is no more than 0.5.

For the variant U8G G51A, the yeast fitness was no more than 0.5. The result for G9A C11G C24G U32A G58C reads no more than 0.5; that for G9A A14G C22U C31A C34U A36C A45C C61U U64A, 0.546; that for U8G C24A C30G A40G U47G C55U C66U A70C, no more than 0.5. U8C G12A G18A A45C: the yeast fitness was no more than 0.5.

Turning to G9A C22U C30A C49A C55A C62U C66U, the yeast fitness is no more than 0.5. The result for U8G G10C U13G C55G U59A reads no more than 0.5; that for G9A C11U A36C A57G A65U, no more than 0.5; that for U8C G17A G41C U64A A65C, no more than 0.5. The result for G9A C24A A36C A37G C49A reads no more than 0.5; that for G9A A21G U59A, 0.731. The result for U8C G23C C27G G50A C66G A69G reads 0.836; that for U8G A21U C62U, no more than 0.5; that for U8C G18C A21C U47A G48C U54G A65C, no more than 0.5. As for G9A A20U C22G, the yeast fitness was 0.53. The result for U8G C31G G41C G50C C60U A69C reads no more than 0.5.

For G9A C11U A36C A57G G68C, the yeast fitness is no more than 0.5.

As to G9A A37C C62G, the yeast fitness is no more than 0.5. The result for U8C U26G A42C reads 0.703. As for U8C G9C A37U G38A G39A, the yeast fitness was no more than 0.5.

Take G9A A20G C62U: the yeast fitness stood at 0.736. For the variant U8C G23C, the yeast fitness was 0.642. The result for U8C G9A U13G C62U reads no more than 0.5; that for U8C C61A A65U, no more than 0.5. The result for U8C G38A G52A reads no more than 0.5; that for G9A A14U A21U A65G, 0.556. The result for G9A C11U G67C reads 0.697; that for U8C G9C C49U G68U, no more than 0.5; that for U8G C33G U54A U59A G67A, no more than 0.5.

With U8G U35A A70U, the yeast fitness is no more than 0.5. The result for G9A A14U G48C reads no more than 0.5; that for U8C G18A A45U G67C, 0.552. On to G9A C24G C34G A69U, for which the yeast fitness was determined as 0.533. The result for G9A A21G A40G A43C U54A reads no more than 0.5. For the variant U8G A37U G52A A57C C60A, the yeast fitness was no more than 0.5. Regarding G9A A36U G39A G52C, the yeast fitness was no more than 0.5. The result for U8C G41C A69U reads 0.637; that for U8C U28G C30G A40C A42U, 0.54.

U8C U19A A40U: the yeast fitness turned out to be 0.581.

For G9A A21C C22A C66U, the yeast fitness is no more than 0.5. The result for U8C G39C U47C C60A C61G A69U reads no more than 0.5; that for G9A A20U C34G A42U G68C, no more than 0.5; that for U8G A14U U16C A40U G48C, no more than 0.5. The result for G9A A65G G68C reads 0.594. In the case of U8G A20U A36C A65G, the yeast fitness is no more than 0.5. The result for U8G C24G C55A A65U reads no more than 0.5; that for U8G C29U G50C U59A, no more than 0.5; that for G9A C11G G50A G51A, no more than 0.5. With U8G C24A C30G A40G U47G C55U, the yeast fitness was 0.512. The result for G9A A14C U32A A70G reads no more than 0.5; that for U8C G17A, 0.711; that for U8C G25A A37C G68U, no more than 0.5. The result for U8G G52A G67C reads 0.521; that for G9A C11U A36C C49G U53G, no more than 0.5.

Consider U8G C55U, for which the yeast fitness turned out to be 0.569. The result for G9A A14C A42G C49G U54C G63C A70U reads no more than 0.5; that for U8C G51A, 0.817; that for G9A A20U C66U, 0.529.
